Source: ChEMBL document CHEMBL3393003, “1,2,3,9b-Tetrahydro-5H-imidazo[2,1-a]isoindol-5-ones as a new class of respiratory syncytial virus (RSV) fusion inhibitors. Part 2: identification of BTA9881 as a preclinical candidate” (Bioorg Med Chem Lett, 2015)
Converted amounts (≈) assume the structure as drawn.

Tests used:
[1] = test system: Respiratory syncytial virus; assay: Resistance index, ratio of EC50 for drug resistant respiratory syncytial virus B1 expressing F protein L141F mutant to EC50 for wild type Respiratory syncytial virus B1; format: functional
[2] = test system: Respiratory syncytial virus; assay: Resistance index, ratio of EC50 for VP-14637 resistant respiratory syncytial virus Long expressing F protein D489Y mutant to EC50 for wild type Respiratory syncytial virus Long
[3] = test system: Respiratory syncytial virus; assay: Resistance index, ratio of EC50 for drug resistant respiratory syncytial virus Long expressing F protein Q494L mutant to EC50 for wild type Respiratory syncytial virus Long
[4] = test system: Respiratory syncytial virus; assay: Antiviral activity against respiratory syncytial virus A2 infected in human Hep2 cells assessed as reduction in virus-induced cytopathic effect after 5 days by MTT assay; format: functional, organism-based; settings: A2, HEp-2, 120 h
Summary of the method: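 HEp2 cells (1.0 × 10⁴/well) infected at low moi (RSV A2 at moi 0.01) and added to serial compound dilutions; incubated 5 days at 37 °C, 5% CO₂. CPE read by MTT (1 mg/ml) metabolism after 2 h incubation.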

[5] = Plasma clearance in Sprague-Dawley rat at 2 mg/kg, iv; format: ADME, organism-based; parameters: dose 2 mg/kg, route intravenous
[6] = test system: Respiratory syncytial virus; assay: Antiviral activity against respiratory syncytial virus Long infected in human Hep2 cells assessed as reduction in virus-induced cytopathic effect after 5 days by MTT assay; format: functional, organism-based; settings: HEp-2, 120 h
[7] = Elimination half life in Sprague-Dawley rat at 19 mg/kg, po; format: ADME, organism-based; parameters: dose 19 mg/kg, route oral; settings: in vivo, read-out: beta t1/2 (converted)
Summary of the method: (§1)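 Male Sprague Dawley rats, n = 2, oral dose as suspension in hydroxypropylmethylcellulose, in carboxymethylcellulose, or in 0.5% HPMC/0.5% benzyl alcohol/0.4% Tween80. Cmax (µM), T1/2 and F (%) derived from plasma levels.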

[8] = Apparent volume of distribution in Sprague-Dawley rat at 2 mg/kg, iv; format: ADME, organism-based; parameters: dose 2 mg/kg, route intravenous; settings: in vivo, read-out: Vz
[9] = Cmax in Sprague-Dawley rat at 19 mg/kg, po; format: ADME, organism-based; parameters: dose 19 mg/kg, route oral; settings: in vivo; summary of the method: as §1
[10] = test system: Respiratory syncytial virus; assay: Antiviral activity against respiratory syncytial virus B1 infected in human Hep2 cells assessed as reduction in virus-induced cytopathic effect after 5 days by MTT assay; format: functional, organism-based; settings: B1, HEp-2, 120 h
[11] = Elimination half life in Sprague-Dawley rat at 2 mg/kg, iv; format: ADME, organism-based; parameters: dose 2 mg/kg, route intravenous; settings: in vivo, read-out: beta t1/2 (converted)
[12] = Oral bioavailability in Sprague-Dawley rat at 19 mg/kg; format: ADME, organism-based; settings: in vivo; summary of the method: as §1
[13] = Lipophilicity, log D of the compound at pH 7.4 by chromatography; format: physicochemical; settings: buffer
Summary of the method: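 Effective logD measured chromatographically on an LC-ABZ column, octanol-saturated mobile phase at pH 7.4.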

[14] = Kinetic solubility in isotonic phosphate buffer at pH 6.5 by nephelometry; format: physicochemical; settings: read-out: Kinetic_solubility
Summary of the method: (§2)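 Compound dissolved in DMSO and added to 0.01 M HCl (pH 2) or pH 6.5 isotonic phosphate buffer, 1% final DMSO. Solubility range determined by nephelometry.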

[15] = Kinetic solubility in 0.01M HCl buffer at pH 2.0 by nephelometry; format: physicochemical; settings: read-out: Kinetic_solubility; summary of the method: as §2
[16] = test system: Respiratory syncytial virus; assay: Potency shift index, ratio of EC50 for respiratory syncytial virus A2 infected in human Hep2 in presence of 1.5 mg/mL Alpha-1-acid glycoprotein to EC50 for respiratory syncytial virus A2 infected in human Hep2 in absence of Alpha-1-acid glycoprotein; format: functional
[17] = Cytotoxicity against human Hep2 cells assessed as reduction in cell viability after 5 days by MTT assay; format: cell-based, HEp-2
Summary of the method: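 Uninfected HEp2 cells (1.0 × 10⁴/well) exposed to serial compound dilutions for 5 days at 37 °C, 5% CO₂. Viability read by MTT (1 mg/ml) metabolism after 2 h incubation.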

[18] = Drug metabolism in iv dosed Sprague-Dawley rat urine assessed as formation of pyridine N-oxides level; format: ADME, organism-based; settings: in vivo
Plasma [19] = assay: Drug metabolism in iv dosed Sprague-Dawley rat plasma assessed as formation of pyridine N-oxides level; format: ADME, organism-based; settings: in vivo
Plasma [20] = assay: Drug metabolism in orally dosed Sprague-Dawley rat plasma assessed as formation of pyridine N-oxides level; format: ADME, organism-based; settings: in vivo, po
[21] = Drug metabolism in orally dosed Sprague-Dawley rat urine assessed as formation of pyridine N-oxides level; format: ADME, organism-based; settings: in vivo, po

Compound	EC50 [4]	Ratio EC50 [16]	CC50 at 120 h [17]	other results
O=c1n(Cc2nc3ccccc3n2CCCCO)c2cnccc2n1C1CC1				Ratio EC50 [1]: >345; Ratio EC50 [2]: >20000; Ratio EC50 [3]: 10
O=C(c1ccc(F)cc1)N1CCN2C(=O)c3ccncc3[C@]12c1ccc(Cl)cc1	110 nM			
O=C(c1ccc(F)cc1)N1CCN2C(=O)c3cc[n+]([O-])cc3[C@]12c1ccc(Cl)cc1	170 nM			
O=C(c1ccoc1)N1CCN2C(=O)c3ccncc3[C@]12c1ccc(Cl)cc1	10 nM			clearance [5]: 55 mL/min/kg; EC50 [6]: 32 nM; half-life [7]: 3.1 h; Vd [8]: 11 L/kg; Cmax [9]: 770 nM; EC50 [10]: 85 nM; half-life [11]: 2.4 h; bioavailability [12]: 35%; chromatographic logD [13]: 2.5; solubility kinetic [14]: > 100 µg/mL; solubility kinetic [15]: 50 µg/mL (≈ 132 µM)
O=C(c1csc(-c2cccnc2)n1)N1CCN2C(=O)c3ccncc3[C@]12c1ccc(Cl)cc1	13 nM			
O=C(c1ccc(F)cc1)N1CCN2C(=O)c3ccncc3[C@@]12c1ccc(Cl)cc1	14000 nM			
O=C(c1ccc(F)cc1)N1CCN2C(=O)c3cc[n+]([O-])cc3[C@@]12c1ccc(Cl)cc1	8600 nM			
O=C(c1ccoc1)N1CCN2C(=O)c3ccncc3[C@@]12c1ccc(Cl)cc1	670 nM			
O=C(c1csc(-c2cccnc2)n1)N1CCN2C(=O)c3ccncc3[C@@]12c1ccc(Cl)cc1	920 nM			
O=C(c1cccnc1)N1CCN2C(=O)c3ccncc3[C@@]12c1ccc(Cl)cc1	> 1200 nM			
O=C(c1ccc(F)nc1)N1CCN2C(=O)c3ccncc3[C@@]12c1ccc(Cl)cc1	7800 nM			
Cn1cc(C(=O)N2CCN3C(=O)c4ccncc4[C@@]32c2ccc(Cl)cc2)c(C(F)(F)F)n1	7.2 nM			EC50 [6]: 6.4 nM; EC50 [10]: 100 nM; chromatographic logD [13]: 3; solubility kinetic [14]: 25 µg/mL (≈ 54.1 µM); solubility kinetic [15]: > 100 µg/mL
Cc1nnnn1N/C=C1\C=CC(=O)C(C(C2=C/C(=C/Nn3nnnc3C)C=CC2=O)c2ccc(O)cc2)=C1 (stereo unspecified)				Ratio EC50 [2]: >2174
Cc1ccc(CCCO)c(NCc2ccc3nc(NCCCN4CCOCC4)n(Cc4nc(C)ccc4O)c3c2)c1				Ratio EC50 [1]: >3333; Ratio EC50 [2]: >10000; Ratio EC50 [3]: 11.5
O=C(c1ccc(F)cc1)N1CCN2C(=O)c3ccncc3C12c1ccc(Cl)cc1 (racemic)		7.2		clearance [5]: 2.7 mL/min/kg; Vd [8]: 6 L/kg; half-life [11]: > 24 h
O=C(c1ccc(F)cc1)N1CCN2C(=O)c3cc[n+]([O-])cc3C12c1ccc(Cl)cc1 (racemic)				clearance [5]: 2.4 mL/min/kg; Vd [8]: 1.3 L/kg; half-life [11]: 6.5 h
O=C(Nc1ccc(F)cc1)N1CCN2C(=O)c3ccncc3C12c1ccc(Cl)cc1 (racemic)	1000 nM		> 20000 nM	
O=C(NCc1ccc(F)cc1)N1CCN2C(=O)c3ccncc3C12c1ccc(Cl)cc1 (racemic)	930 nM		> 20000 nM	
O=C(NCCc1ccc(F)cc1)N1CCN2C(=O)c3ccncc3C12c1ccc(Cl)cc1 (racemic)	620 nM		> 20000 nM	
O=C(c1ccno1)N1CCN2C(=O)c3ccncc3C12c1ccc(Cl)cc1 (racemic)	370 nM		> 19000 nM	

Compound	EC50 [4]	Ratio EC50 [16]	CC50 at 120 h [17]	other results
O=C(c1cc2ccccc2o1)N1CCN2C(=O)c3ccncc3C12c1ccc(Cl)cc1 (racemic)	6400 nM		> 17000 nM	
O=C(c1ccoc1)N1CCN2C(=O)c3ccncc3C12c1ccc(Cl)cc1 (racemic)	96 nM	2.4	> 19000 nM	
O=C(c1ccon1)N1CCN2C(=O)c3ccncc3C12c1ccc(Cl)cc1 (racemic)	180 nM	11	> 20000 nM	
Cc1cc(C(=O)N2CCN3C(=O)c4ccncc4C32c2ccc(Cl)cc2)c(C)o1 (racemic)	120 nM	14	> 18000 nM	
Cc1oc(-c2ccccc2)cc1C(=O)N1CCN2C(=O)c3ccncc3C21c1ccc(Cl)cc1 (racemic)	1600 nM		> 15000 nM	
O=C(c1cccs1)N1CCN2C(=O)c3ccncc3C12c1ccc(Cl)cc1 (racemic)	130 nM	12	> 18000 nM	
O=C(c1ccsc1)N1CCN2C(=O)c3ccncc3C12c1ccc(Cl)cc1 (racemic)	170 nM	27	> 18000 nM	
O=C(c1cscn1)N1CCN2C(=O)c3ccncc3C12c1ccc(Cl)cc1 (racemic)	180 nM	16	> 18000 nM	
Cc1nc(C(=O)N2CCN3C(=O)c4ccncc4C23c2ccc(Cl)cc2)cs1 (racemic)	73 nM	5.7	> 18000 nM	
O=C(c1csc(-c2cccs2)n1)N1CCN2C(=O)c3ccncc3C12c1ccc(Cl)cc1 (racemic)	27 nM	16	> 15000 nM	
O=C(c1csc(-c2cccnc2)n1)N1CCN2C(=O)c3ccncc3C12c1ccc(Cl)cc1 (racemic)	25 nM	10	> 15000 nM	
O=C(c1csc(-c2ccncc2)n1)N1CCN2C(=O)c3ccncc3C12c1ccc(Cl)cc1 (racemic)	2300 nM		> 15000 nM	
Cn1cnc(C(=O)N2CCN3C(=O)c4ccncc4C23c2ccc(Cl)cc2)c1 (racemic)	750 nM		> 20000 nM	
Cn1cncc1C(=O)N1CCN2C(=O)c3ccncc3C21c1ccc(Cl)cc1 (racemic)	730 nM		> 20000 nM	
Cn1cccc1C(=O)N1CCN2C(=O)c3ccncc3C21c1ccc(Cl)cc1 (racemic)	20 nM	91	> 20000 nM	
O=C(c1cccc(Cl)n1)N1CCN2C(=O)c3ccncc3C12c1ccc(Cl)cc1 (racemic)	110 nM	27	> 17000 nM	
O=C(c1ccccn1)N1CCN2C(=O)c3ccncc3C12c1ccc(Cl)cc1 (racemic)	770 nM		> 19000 nM	
O=C(c1ccc2ccccc2n1)N1CCN2C(=O)c3ccncc3C12c1ccc(Cl)cc1 (racemic)	8500 nM		> 17000 nM	
O=C(c1cccnc1)N1CCN2C(=O)c3ccncc3C12c1ccc(Cl)cc1 (racemic)	210 nM	2.8	> 51000 nM	
O=C(c1ccc(F)nc1)N1CCN2C(=O)c3ccncc3C12c1ccc(Cl)cc1 (racemic)	93 nM	1.8	> 48000 nM	Drug metabolism [18]: metabolite_detected; Drug metabolism (Plasma [19]): metabolite_detected; Drug metabolism (Plasma [20]): metabolite_detected; Drug metabolism [21]: metabolite_detected
